Usually IC50 stands for the midpoint of a concentration-inhibition curve. By Ki is commonly meant the equilibrium dissociation constant of an inhibitor or competing ligand from its target.

Results on 13 molecules are retold here after ChEMBL document CHEMBL4334423, “Synthesis, molecular docking, and biological evaluation of novel 2-pyrazoline derivatives as multifunctional agents for the treatment of Alzheimer's disease” (Medchemcomm, 2019).

The target in series [1] is T1, Cholinesterase (Equus caballus, UniProt P81908). The series can be described thus: Inhibition of equine serum BChE using butyrylthiocholine iodide as substrate by Ellman's method. A general note: DTNB colorimetry detects thiols as they appear.
For series [2], the target named is T2, Acetylcholinesterase (Homo sapiens, UniProt P22303). Briefly: Inhibition of human recombinant AChE expressed in HEK293 cells using acetylthiocholine iodide as substrate by Ellman's method.
The nature of series [3]: Selectivity index, ratio of IC50 for human recombinant AChE expressed in HEK293 cells to IC50 for equine serum BChE. The format is cell-based. The method, boiled down: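 Both enzymes were run by the same Ellman method: substrate 0.2–0.5 mM, DTNB 0.125 mM, 100 mM MOPS pH 8.0, 25 °C, read at 412 nm. IC50 came from dose–response curves, and selectivity = IC50(AChE)/IC50(BChE).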

Series [4] has as its target Amyloid-beta precursor protein (Homo sapiens) (UniProt P05067). Briefly: Inhibition of human amyloid beta (1 to 42) self-induced aggregation assessed as Amyloid beta (1 to 42) aggregation at 100 uM incubated for 48 hrs by thioflavin T-based fluorescence assay (reference value: 100%). On the set-up: scale not given: the % may be the effect or the level left.
Series [5] is described as follows: Cytotoxicity against mouse L929 cells assessed as cell viability at 10 uM incubated for 24 hrs by MTT assay (reference value: 100%). The format is cell-based. The note with it: read-out: Activity. The method, boiled down:
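L929 cells (ATCC CCL-1) seeded at 5000 per well, exposed to 10 μM compound for 24 h. MTT reagent was added, formazan dissolved in DMSO, and absorbance read at 570 and 690 nm. Viability is expressed relative to a non-treated control taken as 100%.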

Series [6] deals with SH-SY5Y. Briefly: cells. The format is functional. The note with it: Homo sapiens.
The subject of series [7] is SH-SY5Y. Briefly: cells. The format is functional. As to conditions: Homo sapiens. The source holds these as a separate data set.
Series [8] addresses Amyloid-beta precursor protein (Homo sapiens) (UniProt P05067). The series can be described thus: Inhibition of human amyloid beta (1 to 42) self-induced aggregation assessed as Amyloid beta (1 to 42) aggregation at 10 uM incubated for 48 hrs by thioflavin T-based fluorescence assay (reference value: 100%). Also on record: scale not given: the % may be the effect or the level left.

Series [9] deals with T2, Acetylcholinesterase. Briefly: Competitive inhibition of human recombinant AChE expressed in HEK293 cells using acetylthiocholine iodide as substrate by Dixon and slope replot analysis. Summed up: (§1)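 Ellman assay. Enzyme added last to a mix of thiocholine substrate (0.2–0.5 mM) and 0.125 mM DTNB in 100 mM MOPS pH 8.0 at 25 °C. Absorbance was followed at 412 nm. For kinetics, Dixon plots (1/v versus I) were built at inhibitor 0.5, 1, 10 and 100 μM and fitted with slope replots to get Ki. IC50 came from dose–response curves.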

Series [10] has as its target T1, Cholinesterase. The series can be described thus: Partial non-competitive inhibition of equine serum BChE using butyrylthiocholine iodide as substrate by Dixon and slope replot analysis. Summed up: as §1
The target of series [11] is Cholinesterase (Equus caballus) (UniProt P81908). The series can be described thus: Partial non-competitive inhibition of equine serum BChE assessed as decrease in Vmax with unchanged Km using butyrylthiocholine iodide as substrate by Dixon and slope replot analysis. The method, boiled down:
as §1

Calls of active or inactive are those of the source. The calls are words filed in the database; no cut-off is given here.

Chain of Amyloid-beta precursor protein (Homo sapiens) (P05067 whole entry): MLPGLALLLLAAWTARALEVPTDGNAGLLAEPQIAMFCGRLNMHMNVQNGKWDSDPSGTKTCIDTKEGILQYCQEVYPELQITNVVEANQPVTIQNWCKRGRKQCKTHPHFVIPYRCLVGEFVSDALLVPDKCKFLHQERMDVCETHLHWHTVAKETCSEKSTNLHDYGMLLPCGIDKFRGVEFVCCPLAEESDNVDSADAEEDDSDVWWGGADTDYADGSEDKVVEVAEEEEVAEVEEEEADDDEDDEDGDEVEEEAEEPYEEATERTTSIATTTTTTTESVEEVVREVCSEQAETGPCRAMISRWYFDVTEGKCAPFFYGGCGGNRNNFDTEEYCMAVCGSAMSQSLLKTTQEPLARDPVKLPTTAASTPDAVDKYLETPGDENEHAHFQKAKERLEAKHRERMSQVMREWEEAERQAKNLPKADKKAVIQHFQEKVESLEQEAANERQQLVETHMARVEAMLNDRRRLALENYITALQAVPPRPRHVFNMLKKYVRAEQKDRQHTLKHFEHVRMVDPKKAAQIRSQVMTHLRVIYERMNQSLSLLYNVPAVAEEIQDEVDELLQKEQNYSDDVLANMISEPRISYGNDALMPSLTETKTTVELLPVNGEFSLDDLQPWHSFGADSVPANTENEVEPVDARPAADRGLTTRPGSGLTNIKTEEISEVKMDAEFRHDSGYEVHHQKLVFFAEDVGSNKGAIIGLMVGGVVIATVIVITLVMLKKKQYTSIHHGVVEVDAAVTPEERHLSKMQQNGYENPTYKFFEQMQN
T1 sequence (P81908 whole entry): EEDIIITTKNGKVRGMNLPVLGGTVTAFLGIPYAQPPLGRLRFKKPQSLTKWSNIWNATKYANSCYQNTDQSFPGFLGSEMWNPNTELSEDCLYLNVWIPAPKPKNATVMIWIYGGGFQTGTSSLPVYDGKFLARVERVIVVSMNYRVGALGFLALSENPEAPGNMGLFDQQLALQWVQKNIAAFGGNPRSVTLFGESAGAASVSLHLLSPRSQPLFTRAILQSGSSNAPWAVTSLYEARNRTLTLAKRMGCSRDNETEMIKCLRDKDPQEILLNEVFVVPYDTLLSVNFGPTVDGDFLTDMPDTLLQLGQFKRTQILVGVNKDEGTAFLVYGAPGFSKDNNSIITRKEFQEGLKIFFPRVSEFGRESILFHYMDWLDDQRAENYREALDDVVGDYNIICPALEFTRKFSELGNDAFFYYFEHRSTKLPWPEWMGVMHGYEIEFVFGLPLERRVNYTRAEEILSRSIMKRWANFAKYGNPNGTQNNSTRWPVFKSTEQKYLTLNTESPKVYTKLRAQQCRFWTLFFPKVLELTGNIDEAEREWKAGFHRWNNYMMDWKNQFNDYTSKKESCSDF
T2 sequence (P22303 whole entry): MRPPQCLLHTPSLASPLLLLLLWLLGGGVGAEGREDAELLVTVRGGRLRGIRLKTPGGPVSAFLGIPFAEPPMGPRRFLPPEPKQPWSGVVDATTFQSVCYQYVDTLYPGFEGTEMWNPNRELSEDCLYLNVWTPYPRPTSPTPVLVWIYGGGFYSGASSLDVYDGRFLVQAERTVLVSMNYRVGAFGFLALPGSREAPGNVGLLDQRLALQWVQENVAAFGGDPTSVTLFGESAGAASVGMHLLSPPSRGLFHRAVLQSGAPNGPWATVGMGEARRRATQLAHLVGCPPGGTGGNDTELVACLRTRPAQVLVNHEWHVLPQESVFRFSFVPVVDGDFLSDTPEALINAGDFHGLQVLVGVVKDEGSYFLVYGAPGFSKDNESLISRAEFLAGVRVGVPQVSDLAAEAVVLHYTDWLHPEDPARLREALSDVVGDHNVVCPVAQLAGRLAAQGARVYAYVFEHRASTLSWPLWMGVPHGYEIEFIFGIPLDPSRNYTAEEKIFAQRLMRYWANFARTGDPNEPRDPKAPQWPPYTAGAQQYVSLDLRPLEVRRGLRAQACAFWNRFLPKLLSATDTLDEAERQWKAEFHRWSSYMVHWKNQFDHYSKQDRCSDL
Chain of Cholinesterase (Equus caballus) (P81908 whole entry): as the sequence (P81908 whole entry) above

As for `COc1ccc(C2=NN(C(C)=O)C(c3ccc(-n4ccnc4)cc3)C2)cc1OC` (stereo unspecified), the half-inhibitory concentration (IC50) in series [1] was found to be 32.7 µM; in series [2] it was 206 µM. Moreover, in [3], the Ratio IC50 turned out to be 6.3.
On to `COc1ccc(C2=NN(C(C)=O)C(c3ccc(-n4cnc5ccccc54)cc3)C2)cc1OC` (stereo unspecified), for which the half-inhibitory concentration (IC50) in series [1] was determined as 254 µM; in series [2], 319 µM. For the same molecule, the Ratio IC50 in [3] came out at 1.2.
`COc1ccc(C2=NN(C(C)=O)C(c3ccc(N4CCC(C)CC4)cc3)C2)cc1OC` (stereo unspecified): the IC50 turned out to be 3.9 µM in [1] and 77.4 µM in series [2]. The Ratio IC50 in series [3] came out at 19.9. In addition, the Activity amounted to 63.4% in series [4] and 80.6% in series [8]. Also, the viability at 24 h, 10 µM in [5] amounted to 95.4%. Further, the viability at 10 µM turned out to be 78.4% in series [6] and 81.1% in [7].
In the case of `COc1ccc(C2=NN(C(C)=O)C(c3ccc(-n4cncn4)cc3)C2)cc1OC` (stereo unspecified), the results for the IC50 in [1] and in [2] were 27.5 µM and 955 µM, respectively. Further, the Ratio IC50 in series [3] was determined as 34.8.
Take `COc1ccc(C2=NN(C(C)=O)C(c3ccc(N4CCN(Cc5ccccc5)CC4)cc3)C2)cc1OC` (stereo unspecified): the IC50 amounted to 0.5 µM in series [1] and 62.8 µM in series [2]. For the same molecule, the Ratio IC50 in [3] was 128. In series [4], the Activity is 89.8%. In series [5], the viability at 24 h, 10 µM was 93.3%. For the same molecule, the viability at 10 µM in [6] came out at 69.3%; in [7] it was 87%.
Take `COc1ccc(C2=NN(C(C)=O)C(c3ccc(N4CCN(Cc5ccccc5)CC4)cc3)C2)cc1` (stereo unspecified): the IC50 in series [1] is 137 µM; in series [2], 100 µM. Further, in [3], the Ratio IC50 was 0.7.
Turning to `COc1ccc(C2=NN(C(C)=O)C(c3ccc(N4CCN(C)CC4)cc3)C2)cc1OC` (stereo unspecified), the IC50 was 6 µM in series [1] and 6.5 µM in [2]. For the same molecule, in series [3], the Ratio IC50 came out at 1.1. Also, the Ki in [9] is 0.63 µM. Besides, the Activity in [4] turned out to be 72.6%. Further, the viability at 24 h, 10 µM in series [5] is 93.3%. Besides, the values for the viability at 10 µM in series [6] and in series [7] were 95.6% and 93.6%, respectively.
As to `COc1cc2c(cc1OC)C(=O)C(CC1CCN(Cc3ccccc3)CC1)C2` (stereo unspecified) [DONEPEZIL], the viability at 10 µM was 62.5% in series [6] and 69% in series [7].
As to `COc1ccc(C2=NN(C(C)=O)C(c3ccc(N4CCN(c5ccccc5)CC4)cc3)C2)cc1OC` (stereo unspecified), the 50% inhibitory concentration (IC50) in series [1] came out at 1900 µM; in series [2], 295 µM. Further, the Ratio IC50 in series [3] amounted to 0.2.
In the case of `COc1ccc(C2=NN(C(C)=O)C(c3ccc(N4CCC(Cc5ccccc5)CC4)cc3)C2)cc1OC` (stereo unspecified), the IC50 came out at 2.1 µM in series [1] and 20.1 µM in [2]. The Ratio IC50 in series [3] was determined as 9.8. Besides, the Activity was found to be 86.4% in series [4] and 82.2% in series [8]. Moreover, the viability at 24 h, 10 µM in series [5] is 101%. In addition, the viability at 10 µM in series [6] worked out at 83.5%; in series [7] it was 84.4%.
As for `CCN1CCN(c2ccc(C3CC(c4ccc(OC)cc4)=NN3C(C)=O)cc2)CC1` (stereo unspecified), the figures for the IC50 in series [1] and in series [2] were 217 µM and 221 µM, respectively. Further, in [3], the Ratio IC50 came to 1.
Turning to `CCN1CCN(c2ccc(C3CC(c4ccc(OC)c(OC)c4)=NN3C(C)=O)cc2)CC1` (stereo unspecified), the values for the concentration for half-maximal inhibition (IC50) in series [1] and in series [2] were 0.5 µM and 47.9 µM, respectively. In addition, the Ratio IC50 in series [3] was found to be 104. Moreover, the Ki in [10] was determined as 2.22 µM. Moreover, the Activity in series [4] is 83.4%. Further, the viability at 24 h, 10 µM in series [5] was 89.2%. In addition, the viability at 10 µM in series [6] stood at 67.9%; in series [7] it was 87.4%. The inhibition entry in series [11] was “Active”.
`CO[C@H]1/C=C/O[C@@]2(C)Oc3c(C)c(O)c4c(O)c(c(/C=N/N5CCN(C)CC5)c(O)c4c3C2=O)NC(=O)/C(C)=C\C=C\[C@H](C)[C@H](O)[C@@H](C)[C@@H](O)[C@@H](C)[C@H](OC(C)=O)[C@@H]1C`: the Activity in [4] was determined as 48.4%.
